Screening data from PubChem BioAssay.
Only some compounds are listed: those with a hit (about 2.9% of all), similar ones and a draw of the others.
SENP6 inh – SENP6 protease inhibitors, primary screen, biochemical, luminescence, uHTS; Sentrin-specific protease 6 (Homo sapiens), Q9GZR1; Recombinant SENP6 catalytic domain, aminoluciferin luminescence; inhibition, % at 10 µM; actives 1.8% (n = 330,000); AID 2599, 2010;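 active = inhibition above about 50% at the single tested dose, limit read from the data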;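 also: plate controls were DMSO wells with enzyme for no effect and DMSO wells lacking enzyme for full effect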
Target sequence (Q9GZR1 628-1112 limits assumed): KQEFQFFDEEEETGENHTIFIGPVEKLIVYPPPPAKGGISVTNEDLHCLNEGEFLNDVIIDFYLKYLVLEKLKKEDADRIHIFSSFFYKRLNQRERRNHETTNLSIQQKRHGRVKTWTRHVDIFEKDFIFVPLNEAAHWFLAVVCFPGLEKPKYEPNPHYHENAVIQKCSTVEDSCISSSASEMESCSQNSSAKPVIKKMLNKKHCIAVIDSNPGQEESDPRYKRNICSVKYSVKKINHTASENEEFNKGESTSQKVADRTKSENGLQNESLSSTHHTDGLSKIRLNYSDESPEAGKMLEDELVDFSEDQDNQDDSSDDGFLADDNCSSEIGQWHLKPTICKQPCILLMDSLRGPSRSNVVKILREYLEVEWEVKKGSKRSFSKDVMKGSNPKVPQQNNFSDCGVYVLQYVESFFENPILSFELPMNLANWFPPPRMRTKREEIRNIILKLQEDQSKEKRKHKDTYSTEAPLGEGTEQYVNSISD
SENP1 inh – human SENP1 catalytic domain inhibitors, primary screen, biochemical, FRET, uHTS | recombinant SENP1 catalytic domain, CyPet-SUMO1-YPet FRET cleavage | inhibition, % at 10 µM | actives 0.21% (n = 360,000) | AID 624204, 2012;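 active = inhibition at least 30% at 10 µM, raw YFP signal under a set limit, fluorescence ratio 0.5 to 1.5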;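 also: 0% = enzyme with DMSO and 100% = no enzyme wells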
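Assay system: hSENP1 catalytic domain, recombinant. Amount: SENP1 enzyme, 20 pM final. Schedule: 50 min reaction, RT, dark. Technique: FRET, CFP and YFP emission. Control set: no-enzyme wells low, DMSO-plus-enzyme wells high control.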
HSP90 inh – HSP90 inhibitors, primary screen, cell lysate, luminescence; Heat shock protein HSP 90 (rabbit reticulocyte lysate; luciferase refolding); Rabbit reticulocyte lysate, luciferase refolding luminescence, 3 h; inhibition, % at 5.6 µM; actives 0.91% (n = 290,000); AID 1789, 2009;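 active = inhibition above the screen-wide mean plus 3 SD, computed separately per campaign, cut at about 16% in these data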;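 also: 0% = DMSO wells and 100% = 60 µM geldanamycin wells; inhibitors lower the luminescence because luciferase stays unfolded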
SENP8 block-1 – SENP8 protease inhibitors, primary screen, biochemical, luminescence. Sentrin-specific protease 8 (Homo sapiens), Q96LD8. purified SENP8, Z-RLRGG-aminoluciferin cleavage. inhibition, % at 10 µM. actives 1.2% (n = 330,000). AID 2540, 2010; in the data active = inhibition above about 50%
SENP7 block – SENP7 protease inhibitors, primary screen, biochemical, luminescence, uHTS; inhibition, % at 5 µM; AID 434973, 2010; Sentrin-specific protease 7 (Homo sapiens), Q9BQF6; actives 1.5% (n = 330,000); recombinant SENP7, Z-RLRGG-aminoluciferin luminescence, 40 min;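 active = inhibition above about 50% at the single test dose, limit read from the data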;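 also: plate controls were DMSO with enzyme for no effect and no enzyme buffer wells for full effect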
SENP8 block-2 – human SENP8 protease inhibitors, primary screen, biochemical, fluorescence, Nedd8 protein substrate, uHTS. Sentrin-specific protease 8 (Homo sapiens), Q96LD8. actives 0.64% (n = 360,000). recombinant SENP8. AID 602440, 2012. inhibition, % at 20 µM; in the data active = inhibition mostly above about 40%, no sharp cut-off; inactive = mostly below about 27%
SENP8 conf – SENP8 protease inhibitors, retest, confirmation, biochemical, luminescence, single concentration; shares compounds with SENP7 block; Recombinant SENP8, Z-RLRGG-aminoluciferin luminescence, 60 min; inhibition, % at 12.5 µM; actives 40% (n = 6,200); AID 488912, 2010;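 active = mean inhibition across replicates above about 50%, limit read from the data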
SENP6 confirm – SENP6 protease inhibitors, confirmation, biochemical, luminescence, single concentration; shares compounds with SENP7 block; recombinant SENP6, Z-RLRGG-aminoluciferin luminescence; inhibition, % at 12.5 µM; actives 58% (n = 6,200); AID 488915, 2010
SENP7 conf – SENP7 protease inhibitors, retest, confirmation, biochemical, luminescence, single concentration. shares compounds with SENP7 block. recombinant SENP7, Z-RLRGG-aminoluciferin luminescence, 40 min. inhibition, % at 12.5 µM. actives 69% (n = 6,200). AID 488917, 2010
Casp3 SENP sel – caspase-3 protease inhibitors, confirmation, selectivity assay for SENP inhibitor project, biochemical, single concentration; shares compounds with SENP7 block; actives 60% (n = 6,200); purified caspase-3, Z-DEVD-aminoluciferin luminescence, 60 min; inhibition, % at 12.5 µM;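 active = mean inhibition above about 50%, limit read from the data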;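 also: plate controls were enzyme with DMSO for no effect and wells without caspase-3 for full effect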
SENP luc ctr – counter-screen for SENP inhibitors: luminescence interference. AID 488919. shares compounds with SENP7 block. Pre-incubated SENP8/Z-RLRGG-aminoluciferin, luciferase luminescence interference. inhibition, % at 12.5 µM. actives 39% (n = 6,200);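 active = mean inhibition above about 50% when retested at one dose, limit read from the data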;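 also: plate controls were DMSO wells with completed reaction for no effect and substrate without enzyme for full effect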
Numbers without * were called inactive; / = not tested or not shown.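 The calls were made as follows, unless noted: active = mean inhibition above about 50% in the one-dose retest (limit read from the data); inactive = the rest.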

SMILES	SENP6 inh	SENP1 inh	HSP90 inh	SENP8 block-1	SENP7 block	SENP8 block-2	SENP8 conf	SENP6 confirm	SENP7 conf	Casp3 SENP sel	SENP luc ctr
CCN(C(=O)CSc1nnc(NCCOC)s1)c1c(N)n(Cc2ccccc2)c(=O)[nH]c1=O	/	0	/	/	/	6	/	/	/	/	/
Cn1c(O)c(N=NC(=O)c2ccccc2O)c2ccccc21	7	0	0	-13	23	17	/	/	/	/	/
C=CCc1cccc(/C=N/NC(=O)CNc2cccc3ccccc23)c1O	72*	-1	5	34	31	-216	7	7	18	13	10
Clc1ccc(-c2cc(CSc3ccccc3)on2)cc1	5	2	-3	-7	25	21	/	/	/	/	/
O=C(c1ccc(Cl)s1)N1CCc2ccccc21	89*	2	-3	81*	89*	16	54*	68*	81*	80*	54*
CCOC(=O)c1sc(Nc2ccccc2Cl)nc1C	63*	3	-1	28	42	-106	45	44	73*	35	40
Nc1c(C(=O)NCc2ccc3c(c2)OCO3)c2nc3ccccc3nc2n1CCCN1CCOCC1	92*	-24	2	91*	4	-277	10	8	-3	3	-5
COc1ccc(/C(N)=N/OC(=O)C2CCCCC2)cc1	27	0	-1	26	68*	-11	-17	10	61*	17	18
COCC(C)N1C(=O)Cc2c1nc(N)c1c(N)nc(N3CCN(c4ccccc4F)CC3)c(C#N)c21 (stereo not drawn)	75*	-68	-3	26	24	-394	-9	-3	-4	-2	-5
COc1ccc(-c2coc3cc(O)ccc3c2=O)cc1OC	10	-1	-3	-9	3	-384	/	/	/	/	/
O=C(C[n+]1cc(Br)cc(Br)c1)c1ccc(Cl)cc1	-7	-9	-1	1	-7	13	/	/	/	/	/
COc1ccc(C(=O)Nc2ccccc2N2CCCC2)cc1S(=O)(=O)N1CCOCC1	-6	-1	/	-4	3	12	/	/	/	/	/
COc1ccc(NC(=O)Nc2cccc(OC)c2)cc1	35	2	0	29	-9	6	/	/	/	/	/
CC1=C(C(=O)N(C)C)CC(CC(=O)NCC2CCCCC2)C(=O)N1CCCN1CCCC1=O (stereo not drawn)	/	1	/	/	/	6	/	/	/	/	/
Cc1nnc(SCCC(=O)Nc2nc(-c3ccccc3)ns2)s1	58*	-11	2	17	-5	-4	54*	50*	78*	26	30
CN(C(=O)Cn1nc(C(=O)O)c2ccccc2c1=O)C1CCCCC1	4	0	/	-5	4	-2	/	/	/	/	/
